In ChEMBL document CHEMBL1125387, “Synthesis and biological action of the aminotetrahydroisoquinocarbazoles and related compounds: a new class of compounds with antiarrhythmic activity” (1992):

Test system: Mus musculus
Assay: Antiarrhythmic activity in chloroform induced ventricular arrhythmia in mice, 15 min before exposure to chloroform intraperitoneal administration
Format: functional, Heart
Conditions: not given
Summary of the method: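 Female ICR mice (20-25 g) dosed ip; 15 min later placed 2 min in 2-L glass chamber saturated with chloroform vapor (150 mL chloroform warmed at 33 °C). Chest opened, ventricular ECG recorded 1 min via silver electrodes. Dose judged effective if ventricular rate <400 bpm just after thoracotomy; 3-10 mice per dose level; ED50 for protection from ventricular tachycardia calculated.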

Compound Cl.N[C@@H]1Cc2c3n(c4cccc(O)c24)C(=O)C[C@H]2CCC[C@@H]1[C@@H]32 (stereo in doubt; (+)-10) has an ED50 of 5 mg/kg.

Same assay, conditions: Mus musculus, Heart, ip; read-out: ED50

Point of comparison: CC[C@@]12CCC[C@H]3[C@H](N)Cc4c(n(c5cc(OC)c(OC)cc45)C(=O)C1)[C@H]32.Cl, ED50 34 mg/kg. Against it:
- N[C@@H]1Cc2c3n(c4ccccc24)C(=O)C[C@H]2CC[C@@H]1[C@@H]32.O=C(O)/C=C/C(=O)O — within 1.5-fold, 40 mg/kg
- N[C@@H]1Cc2c3n(c4ccccc24)C(=O)C[C@H]2CCC[C@@H]1[C@@H]32.O=C(O)/C=C/C(=O)O — within 1.5-fold, 32 mg/kg
- CC[C@]12CCC[C@@H]3[C@H]1c1c(c4c(O)cccc4n1C(=O)C2)C[C@H]3C(=O)NN — higher, > 40 mg/kg
- N[C@@H]1Cc2c3n(c4ccccc24)C(=O)C[C@H]2CCCC[C@@H]1[C@@H]32.O=C(O)/C=C/C(=O)O — 2.4-fold higher, 80 mg/kg
- N[C@@H]1Cc2c3n(c4ccccc24)C(=O)CC[C@H]3C1.O=C(O)/C=C/C(=O)O — higher, > 40 mg/kg
- CC[C@]12CCC[C@@H]3[C@H]1c1c(c4cc(O)ccc4n1C(=O)C2)C[C@H]3C(=O)NCCN1CCCC1 — higher, > 40 mg/kg
- CCCC[C@@]12CCC[C@H]3[C@H](N)Cc4c(n(c5ccc(O)cc45)C(=O)C1)[C@H]32 — 2.8-fold lower, 12 mg/kg
- CC(C)[C@@]12CCC[C@H]3[C@H](N)Cc4c(n(c5ccc(O)cc45)C(=O)C1)[C@H]32 — 4-fold lower, 8.4 mg/kg
- C[C@@]12CCC[C@H]3[C@H](N)Cc4c(n(c5ccc(O)cc45)C(=O)C1)[C@H]32 — higher, > 40 mg/kg
- CC[C@]12CCC[C@@H]3[C@H]1c1c(c4cc(O)ccc4n1C(=O)C2)C[C@H]3C(=O)OCCN1CCN(C)CC1 — the same, 34 mg/kg
- N[C@@H]1Cc2c3n(c4ccc(O)cc24)C(=O)C[C@@]2(CCc4ccccc4)CCC[C@@H]1[C@@H]32 — higher, > 40 mg/kg
- N[C@@H]1Cc2c3n(c4ccc(O)cc24)C(=O)C[C@H]2CCC[C@@H]1[C@@H]32 — higher, > 40 mg/kg
- N[C@@H]1Cc2c3n(c4ccc(O)cc24)C(=O)C[C@@]2(Cc4ccccc4)CCC[C@@H]1[C@@H]32 — higher, > 40 mg/kg
- N[C@@H]1Cc2c3n(c4cccc(O)c24)C(=O)C[C@@]2(CCc4ccccc4)CCC[C@@H]1[C@@H]32 — higher, > 40 mg/kg
- CC[C@@]12CCC[C@H]3CCc4c(n(c5ccccc45)C(=O)C1)[C@H]32 — higher, > 40 mg/kg
- Cl.NCCc1cn(C(=O)CC2CCCCC2)c2ccccc12 — within 1.5-fold, 48 mg/kg
- CC[C@@]12CCC[C@H]3[C@H](N)Cc4c(n(c5cc(O)c(O)cc45)C(=O)C1)[C@H]32.Cl — 4.9-fold lower, 7 mg/kg
- C[C@@]12CCC[C@H]3[C@H](N)Cc4c(n(c5cc(O)c(O)cc45)C(=O)C1)[C@H]32.Cl — the same, 34 mg/kg
- CC[C@@]12CCC[C@H]3[C@H](N)Cc4c(n(c5cccc(O)c45)C(=O)C1)[C@H]32.Cl — 5.7-fold lower, 6 mg/kg
- CCC[C@@]12CCC[C@H]3[C@H](N)Cc4c(n(c5cc(O)c(O)cc45)C(=O)C1)[C@H]32.Cl — 1.7-fold lower, 20 mg/kg
- Cl.N[C@@H]1Cc2c3n(c4cc(O)c(O)cc24)C(=O)C[C@H]2CCC[C@@H]1[C@@H]32 — higher, > 40 mg/kg
- C[C@@]12CCC[C@H]3[C@H](N)Cc4c(n(c5cccc(O)c45)C(=O)C1)[C@H]32.Cl — 4.2-fold lower, 8 mg/kg
- CCC[C@@]12CCC[C@H]3[C@H](N)Cc4c(n(c5cccc(O)c45)C(=O)C1)[C@H]32.Cl — 1.7-fold lower, 20 mg/kg
- Cl.N[C@@H]1Cc2c3n(c4cccc(O)c24)C(=O)C[C@H]2CCC[C@@H]1[C@@H]32 (stereo in doubt; 10) — 3.4-fold lower, 10 mg/kg
- CC(C)N(CCC(C(N)=O)(c1ccccc1)c1ccccn1)C(C)C (configuration not stated) [DISOPYRAMIDE] — 2.9-fold lower, 11.8 mg/kg
